{"source": "paper PMC2812011", "about": "(Cancer cell, 2009)", "key": {"Jak2 kinase": {"molecular_target": "Jak2 kinase (Homo sapiens, UniProt O60674)", "sequence (O60674 808-1132)": "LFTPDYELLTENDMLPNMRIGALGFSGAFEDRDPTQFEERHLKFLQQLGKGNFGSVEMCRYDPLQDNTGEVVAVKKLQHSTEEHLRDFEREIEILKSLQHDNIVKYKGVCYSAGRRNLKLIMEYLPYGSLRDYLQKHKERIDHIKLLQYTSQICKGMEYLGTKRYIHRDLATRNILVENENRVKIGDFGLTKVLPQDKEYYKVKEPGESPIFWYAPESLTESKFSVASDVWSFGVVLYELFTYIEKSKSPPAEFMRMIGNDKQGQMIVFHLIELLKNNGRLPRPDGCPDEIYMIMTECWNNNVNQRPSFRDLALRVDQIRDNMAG", "assay": "Jak2 kinetic studies", "format": "biochemical"}, "TEL-Jak2": {"molecular_target": "TEL-Jak2 (Homo sapiens, UniProt O60674+P41212)", "sequence (O60674 849-1132 limits assumed, one chain of several)": "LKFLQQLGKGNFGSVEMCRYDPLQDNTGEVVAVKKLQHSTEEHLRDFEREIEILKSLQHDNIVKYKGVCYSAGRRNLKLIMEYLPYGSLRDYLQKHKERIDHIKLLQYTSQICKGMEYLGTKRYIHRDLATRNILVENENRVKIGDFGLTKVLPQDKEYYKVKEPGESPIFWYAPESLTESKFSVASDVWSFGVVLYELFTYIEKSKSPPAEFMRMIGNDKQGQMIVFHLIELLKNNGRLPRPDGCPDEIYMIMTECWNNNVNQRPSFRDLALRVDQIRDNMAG", "assay": "Stat5 phosphorylation in Ba/F3 TEL-Jak2 cells", "format": "cell-based"}, "TEL-Jak3": {"system": "TEL-Jak3", "assay": "Stat5 phosphorylation in Ba/F3 TEL-Jak3 cells", "format": "cell-based", "settings": "at or below 1 µM"}, "TEL-Jak1": {"system": "TEL-Jak1", "assay": "Stat5 phosphorylation in Ba/F3 TEL-Jak1 cells", "format": "cell-based", "settings": "at or below 1 µM"}, "TEL-Tyk2": {"system": "TEL-Tyk2", "assay": "Stat5 phosphorylation in Ba/F3 TEL-Tyk2 cells", "format": "cell-based", "settings": "at or below 1 µM"}, "panel of 82 kinases": {"molecular_target": "panel of 82 kinases", "assay": "Kinase selectivity panel of 82 kinases", "format": "biochemical", "settings": "0.10 µM, at or near Km for ATP; count includes Jak2", "procedure,_shortened": "(§1)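 Kinase selectivity panel of 82 kinases chosen to span the kinome by binding-site similarity and gatekeeper residue. Each kinase was assayed with ATP at or near its Km. The test compound was tested at three concentrations: 0.01, 0.10 and 1.0 µM. Percent inhibition was scored, and kinases inhibited by more than 50% were counted.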"}, "Aurora A": {"system": "Aurora A", "assay": "Aurora A in kinase panel", "format": "biochemical", "procedure,_shortened": "as §1"}, "MEF-Stat3-YFP tumors": {"system": "MEF-Stat3-YFP tumors", "assay": "MEF-Stat3-YFP tumor growth in athymic mice", "format": "in vivo", "settings": "50 mg/kg p.o. once daily, relative to vehicle; p = 0.001, n=6"}, "pStat3 Tyr705 [1]": {"system": "pStat3 Tyr705", "assay": "pStat3 in MEF-Stat3-YFP tumor lysates", "format": "in vivo, mice", "settings": "2 h post treatment, 50 mg/kg"}, "[2]": {"system": "DU145, MDAH2774, and MDA-MB-468 cells", "assay": "72 h viability assay in solid tumor cell lines", "format": "cell-based", "settings": "Homo sapiens"}, "DU145 xenografts": {"system": "DU145 xenografts", "assay": "DU145 xenograft tumor growth", "format": "in vivo, mice", "settings": "DU145, 50 mg/kg p.o. once daily, 26 d; p < 0.001, n=7"}, "MDA-MB-468 xenografts": {"system": "MDA-MB-468 xenografts", "assay": "MDA-MB-468 xenograft tumor growth", "format": "in vivo, mice", "settings": "MDA-MB-468, 50 mg/kg p.o. once daily, 30 d; p < 0.001, n=7"}, "MDAH2774 xenografts": {"system": "MDAH2774 xenografts", "assay": "MDAH2774 xenograft tumor growth", "format": "in vivo, mice", "settings": "26 d, p < 0.001, n=10"}, "[3]": {"system": "786-0 renal cell carcinoma vector control xenografts", "assay": "786-0 vector control xenograft tumor growth", "format": "in vivo, mice", "settings": "50 mg/kg, 41 d, p = 0.038, n = 10"}, "[4]": {"system": "786-0 xenografts expressing Stat3C", "assay": "786-0 Stat3C xenograft tumor growth", "format": "in vivo, mice", "settings": "786-0 expressing Stat3C, 50 mg/kg, 41 d"}, "pStat3 Tyr705 [5]": {"system": "pStat3 Tyr705", "assay": "Constitutive pStat3 in DU145, MDA-MB-468 and MDAH2774 cells", "format": "cell-based, human", "settings": "2 h, DU145, MDA-MB-468, MDAH2774"}, "pStat3 Tyr705 [6]": {"system": "pStat3 Tyr705", "assay": "Pharmacodynamics in xenograft tumor lysates and sections", "format": "in vivo, mice"}, "LN-17 cells": {"system": "LN-17 cells", "assay": "LN-17 prostate cancer cells: pStat3, MTS viability, Annexin V", "format": "cell-based, human"}, "Jak1": {"system": "Jak1", "settings": "enzymatic assays, at Km ATP"}}}
{"smiles": "Cc1cc(Nc2nc(N[C@@H](C)c3ncc(F)cn3)ncc2Cl)n[nH]1", "note": "[AZD1480]", "values": [{"measurement": "Ki", "setting": "Jak2 kinase", "result": 0.26, "unit": "nM"}, {"measurement": "IC50", "setting": "TEL-Jak2", "result": 46, "unit": "nM"}, {"measurement": "inhibition of STAT5 phosphorylation", "setting": "TEL-Jak3", "result": "little or no inhibition"}, {"measurement": "inhibition of STAT5 phosphorylation", "setting": "TEL-Jak1", "result": "little or no inhibition"}, {"measurement": "inhibition of STAT5 phosphorylation", "setting": "TEL-Tyk2", "result": "little or no inhibition"}, {"measurement": "kinases inhibited by greater than 50%", "setting": "panel of 82 kinases", "result": "11/82"}, {"measurement": "Aurora A enzyme activity", "setting": "Aurora A", "result": "inhibited"}, {"measurement": "tumor growth inhibition", "setting": "MEF-Stat3-YFP tumors", "result": 58, "unit": "%"}, {"measurement": "pStat3 Tyr705 in tumors", "setting": "pStat3 Tyr705 [1]", "result": "abolished"}, {"measurement": "GI50", "setting": "[2]", "result": "2400 to 5400", "unit": "nM"}, {"measurement": "growth inhibition", "setting": "DU145 xenografts", "result": 81, "unit": "%"}, {"measurement": "growth inhibition", "setting": "MDA-MB-468 xenografts", "result": 111, "unit": "%"}, {"measurement": "growth inhibition", "setting": "MDAH2774 xenografts; MDAH2774, 10 mg/kg twice daily p.o.", "result": 71, "unit": "%"}, {"measurement": "growth inhibition", "setting": "MDAH2774 xenografts; MDAH2774, 30 mg/kg twice daily p.o., tumor regression", "result": 139, "unit": "%"}, {"measurement": "growth inhibition", "setting": "[3]", "result": 48, "unit": "%"}, {"measurement": "growth inhibition", "setting": "[4]", "result": "no growth inhibition"}, {"measurement": "inhibition of constitutive pStat3 Tyr705", "setting": "pStat3 Tyr705 [5]; 0.1 µM", "result": "Significant inhibition"}, {"measurement": "inhibition of constitutive pStat3 Tyr705", "setting": "pStat3 Tyr705 [5]; 0.25 –0.5 µM", "result": "near ablation of signal"}, {"measurement": "pHisH3 staining (mitotic marker)", "setting": "pStat3 Tyr705 [6]; MDAH2774 xenografts, 30 mg/kg, up to 16h post-dose", "result": "No modulation"}, {"measurement": "recovery of pStat3 Tyr705 expression", "setting": "pStat3 Tyr705 [6]; by 16 h after single 30 mg/kg dose, MDAH2774 xenografts", "result": "fully recovered"}, {"measurement": "duration of significant inhibition of pStat3", "setting": "pStat3 Tyr705 [6]; single dose of 30 mg/kg, MDAH2774 xenografts", "result": "> 10", "unit": "h"}, {"measurement": "expression of p44/42 pMAPK and pAKT Ser473 in tumors", "setting": "pStat3 Tyr705 [6]; treated tumors compared to control animals", "result": "No significant change"}, {"measurement": "inhibition of pStat3 Tyr705 in tumor lysates", "setting": "pStat3 Tyr705 [6]; xenografts harvested 2 h post treatment", "result": "Complete inhibition"}, {"measurement": "pStat3 Tyr705", "setting": "LN-17 cells; 24 h", "result": "Dose-dependent inhibition"}, {"measurement": "apoptotic markers Annexin V and PARP cleavage", "setting": "LN-17 cells; 72 h", "result": "dose-dependent increase"}, {"measurement": "viability", "setting": "LN-17 cells; MTS, 72 h, charcoal-stripped FBS", "result": "loss of viability"}, {"measurement": "Jak2 selectivity over Jak1", "setting": "Jak1", "result": "marginal selectivity over Jak1"}, {"measurement": "lethal toxicity or weight loss", "setting": "doses tested, 26 days of dosing", "result": "No lethal toxicity or weight loss"}, {"measurement": "red blood cell counts", "setting": "mouse, in vivo, 10 mg/kg", "result": "no changes"}, {"measurement": "red blood cell counts decrease", "setting": "mouse, in vivo, 30 mg/kg", "result": "approximately 13%"}]}
